The values below come from ChEMBL document CHEMBL3865831, “Cantharimide and Its Derivatives from the Blister Beetle Mylabris phalerata Palla” (J Nat Prod, 2016).

A short description of data set [1]: Cytotoxicity against human HCT116 cells measured after 72 hrs by MTT assay. It counts as functional, cell-based. The following applies: HCT-116, 72 h. The method, boiled down:
(§1)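 Cells were exposed to serial dilutions of compound from 1.00 to 100 μg/mL for 72 h. MTT (400 μg/mL) was then added for 4 h, replaced with DMSO, and absorbance was read at 540 nm. Cantharidin was the positive control.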
For orientation: Tetrazolium assays rely on reduction of a dye to a coloured formazan, in cell work by metabolically active cells.

Data set [2] is described as follows: Cytotoxicity against human BGC823 cells measured after 72 hrs by MTT assay. The class given is functional, cell-based. The note with it: BGC-823, 72 h. The method, boiled down:
as §1

Data set [3] can be described thus: Cytotoxicity against human HepG2.2.15 cells after 72 hrs by MTT assay. It counts as functional, cell-based. The following applies: HepG2 2.2.15, 72 h. The method, boiled down:
as §1

Data set [4] in a line: Toxicity against human HepG2.2.15 cells infected with HBV after 72 hrs by MTT assay. The class given is cell-based, HepG2 2.2.15. The method in brief:
as §1

In data set [5] the test system is Hepatitis B virus. Put plainly: Antiviral activity against Hepatitis B virus infected human HepG2.2.15 cells assessed as inhibition of HBeAg secretion measured after 96 hrs by ELISA. It counts as functional. The following applies: HepG2.2.15, 96 h. The method, boiled down:
(§2)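 HepG2.2.15 cells, stably transfected with the HBV genome, were grown for 24 h in DMEM with 10% FBS, 100 μg/mL G418 and penicillin/streptomycin at 37 °C under 5% CO2. Compounds diluted in culture medium were then added for 96 h. HBeAg or HBsAg in the collected medium was measured by ELISA. Adefovir dipivoxil was the positive control. Data are mean ± SD, n = 3.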
In general terms: An ELISA detects its analyte on a solid surface through an enzyme-linked reagent.

Data set [6] concerns Hepatitis B virus. As to the kind of experiment: Antiviral activity against Hepatitis B virus infected human HepG2.2.15 cells assessed as inhibition of HBsAg secretion measured after 96 hrs by ELISA. The note with it: HepG2.2.15, 96 h. It counts as functional. The method, boiled down:
as §2

Data set [7] can be described thus: Selectivity index, ratio of CC50 for human HepG2.2.15 cells to IC50 for inhibition of HBeAg secretion in Hepatitis B virus infected human HepG2.2.15 cells. The class given is functional. The method, boiled down:
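SI is CC50 in HepG2.2.15 cells divided by IC50 for HBeAg inhibition, the latter measured by ELISA of medium after 96 h of compound treatment. Values are from triplicate determinations.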

In general, IC50 refers to the concentration that gives 50% inhibition. For orientation: CC50 means the concentration giving 50% cytotoxicity. Read a low CC50 as greater toxicity to the cells.

As for `C[C@]12C(=O)N(CCCO)C(=O)[C@H]1[C@@H]1CC[C@H]2O1`, the IC50 in data set [1], in data set [2] and in data set [3] was more than 10 µM in each case.

The compound `C[C@@]12C(=O)N(CCCCN3C(=O)[C@@]4(C)[C@@H]5CC[C@@H](O5)[C@@]4(C)C3=O)C(=O)[C@]1(C)[C@H]1CC[C@@H]2O1` came in with a CC50 at 72 h in data set [4] of more than 220 µM. Also, the IC50 in data set [5] was 19 µM; in data set [6], more than 110 µM; in data set [1], more than 10 µM; in data set [2], more than 10 µM; in data set [3], more than 10 µM.

In the case of `C[C@@]12C(=O)N(CC(N)=O)C(=O)[C@]1(C)[C@H]1CC[C@@H]2O1`, the IC50 in data set [1], in data set [2] and in data set [3] was more than 10 µM in each case.

In the case of `CNC(=O)CCCN1C(=O)[C@@]2(C)[C@@H]3CC[C@@H](O3)[C@@]2(C)C1=O`, the concentration for half-maximal inhibition (IC50) in data set [1], in data set [2] and in data set [3] was more than 10 µM in each case.

In turn, `C[C@@]12C(=O)N(CCO)C(=O)[C@]1(C)[C@H]1CC[C@@H]2O1` had a CC50 at 72 h in data set [4] of more than 420 µM. Further, the IC50 in data set [5] is 62 µM; in data set [6], more than 210 µM; in data set [1], more than 10 µM; in data set [2] it was more than 10 µM; in data set [3] it was more than 10 µM.

For the compound `CN1C(=O)[C@@]2(C)[C@@H]3CC[C@@H](O3)[C@@]2(CO)C1=O`, the IC50 in data set [1], in data set [2] and in data set [3] was more than 10 µM throughout.

`C[C@@]12C(=O)N(CCO)C(=O)[C@]1(CO)[C@H]1CC[C@@H]2O1`: the IC50 in data set [1], in data set [2] and in data set [3] was more than 10 µM throughout.

On to `CNC(=O)CCCN1C(=O)[C@H]2[C@@H]3CC[C@@H](O3)[C@@]2(C)C1=O`, for which the IC50 in data set [1], in data set [2] and in data set [3] was more than 10 µM each time.

For the compound `C[C@]12C(=O)N(CC(N)=O)C(=O)[C@H]1[C@@H]1CC[C@H]2O1`, the IC50 in data set [1], in data set [2] and in data set [3] was more than 10 µM throughout.

In the case of `C[C@@]12C(=O)N(CCCN3C(=O)[C@@]4(C)[C@@H]5CC[C@@H](O5)[C@@]4(C)C3=O)C(=O)[C@]1(C)[C@H]1CC[C@@H]2O1`, the IC50 in data set [1], in data set [2] and in data set [3] was more than 10 µM throughout.

As for `C[C@@]12C(=O)NC(=O)[C@]1(CO)[C@H]1CC[C@@H]2O1`, the IC50 in data set [1], in data set [2] and in data set [3] was more than 10 µM in each case.

With `C[C@@]12C(=O)N(CCCO)C(=O)[C@]1(C)[C@H]1CC[C@@H]2O1`, the IC50 in data set [1], in data set [2] and in data set [3] was more than 10 µM each time.

With `C[C@@]12C(=O)N(CCCO)C(=O)[C@]1(CO)[C@H]1CC[C@@H]2O1`, the IC50 in data set [1], in data set [2] and in data set [3] was more than 10 µM each time.

As for `C[C@]12C(=O)NC(=O)[C@H]1[C@@H]1CC[C@H]2O1`, the IC50 in data set [1], in data set [2] and in data set [3] was more than 10 µM in each case.

Turning to `C[C@@]12C(=O)NC(=O)[C@]1(C)[C@H]1CC[C@@H]2O1`, in data set [4], the CC50 at 72 h is 280 µM. The IC50 in data set [5] was 42 µM; in data set [6] it was more than 260 µM; in data set [1], more than 10 µM; in data set [2] it was more than 10 µM; in data set [3], more than 10 µM. The “Ratio CC50/IC50” value in data set [7] came to 6.7.

For the compound `C[C@@]12C(=O)N(CCC(N)=O)C(=O)[C@]1(C)[C@H]1CC[C@@H]2O1`, the IC50 in data set [1], in data set [2] and in data set [3] was more than 10 µM throughout.

Compound `C[C@@]12C(=O)N(CCc3ccc(O)cc3)C(=O)[C@]1(C)[C@H]1CC[C@@H]2O1` registered a CC50 at 72 h in data set [4] of more than 320 µM. In addition, the IC50 in data set [5] is 58 µM; in data set [6] it was more than 160 µM; in data set [1], more than 10 µM; in data set [2], more than 10 µM; in data set [3] it was more than 10 µM.

For `CC(=O)CN1C(=O)[C@@]2(C)[C@@H]3CC[C@@H](O3)[C@@]2(C)C1=O`, the IC50 in data set [1], in data set [2] and in data set [3] was more than 10 µM in each case.

With `CC(C)(C)C(=O)OCOP(=O)(COCCn1cnc2c(N)ncnc21)OCOC(=O)C(C)(C)C` [ADEFOVIR DIPIVOXIL], the CC50 at 72 h in data set [4] was more than 400 µM. For the same compound, the IC50 in data set [5] stood at 290 µM; in data set [6], 270 µM.
